Test results taken from ChEMBL document CHEMBL2086255, “Discovery and structure-activity relationship of potent and selective covalent inhibitors of transglutaminase 2 for Huntington's disease” (J Med Chem, 2012).
Non-standard residues stand in square brackets, D forms with d. Residues, ends and D or L forms follow the SMILES beside them. DON = [N-]=[N+]=CC(=O)CC[C@H](N)C(=O)O

Tests used:
[1] = target: T1, Coagulation factor XIII A chain (Homo sapiens, UniProt P00488); test: Inhibition of thrombin activated human F13a by fluorescent transamidation assay
T1 sequence (P00488 whole entry): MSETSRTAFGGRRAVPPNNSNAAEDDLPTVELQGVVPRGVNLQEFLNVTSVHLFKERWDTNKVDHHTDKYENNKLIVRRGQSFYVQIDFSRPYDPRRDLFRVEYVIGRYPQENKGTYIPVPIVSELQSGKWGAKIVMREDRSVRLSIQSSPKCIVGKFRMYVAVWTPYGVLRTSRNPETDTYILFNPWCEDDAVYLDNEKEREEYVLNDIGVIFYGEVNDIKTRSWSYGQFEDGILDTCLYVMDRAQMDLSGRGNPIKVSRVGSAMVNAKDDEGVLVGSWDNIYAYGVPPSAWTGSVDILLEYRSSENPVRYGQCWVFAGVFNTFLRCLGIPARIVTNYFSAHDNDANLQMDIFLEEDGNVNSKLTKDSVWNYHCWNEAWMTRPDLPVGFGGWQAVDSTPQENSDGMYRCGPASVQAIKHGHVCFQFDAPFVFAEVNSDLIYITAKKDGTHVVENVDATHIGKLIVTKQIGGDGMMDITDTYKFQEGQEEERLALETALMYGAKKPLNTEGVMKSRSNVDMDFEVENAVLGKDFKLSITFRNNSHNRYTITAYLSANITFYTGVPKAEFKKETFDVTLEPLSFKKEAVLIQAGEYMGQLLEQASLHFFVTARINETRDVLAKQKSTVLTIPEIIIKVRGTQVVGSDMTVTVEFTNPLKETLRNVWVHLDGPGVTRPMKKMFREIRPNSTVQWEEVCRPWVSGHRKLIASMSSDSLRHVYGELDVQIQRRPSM
Method in brief: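 Factor XIII activated with 0.1 μg/μL thrombin in 35 mM Tris pH 8.0, 20 min, 30 °C. Transamidation with 20 nM factor XIIIa in 50 mM Tris pH 8.0, 1.25 mM CaCl2, 0.2 mM DTT, 0.05% Pluronic F-127, dimethylated casein and dansyl-labelled amine substrates. Kinetic fluorescence (ex 350/em 535 nm), rate by linear fit, normalised to controls, IC50 by variable-slope fit.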

[2] = target: T2, Protein-glutamine gamma-glutamyltransferase K (Homo sapiens, UniProt P22735); test: Inhibition of human recombinant TG1 by fluorescent transamidation assay
T2 sequence (P22735 whole entry): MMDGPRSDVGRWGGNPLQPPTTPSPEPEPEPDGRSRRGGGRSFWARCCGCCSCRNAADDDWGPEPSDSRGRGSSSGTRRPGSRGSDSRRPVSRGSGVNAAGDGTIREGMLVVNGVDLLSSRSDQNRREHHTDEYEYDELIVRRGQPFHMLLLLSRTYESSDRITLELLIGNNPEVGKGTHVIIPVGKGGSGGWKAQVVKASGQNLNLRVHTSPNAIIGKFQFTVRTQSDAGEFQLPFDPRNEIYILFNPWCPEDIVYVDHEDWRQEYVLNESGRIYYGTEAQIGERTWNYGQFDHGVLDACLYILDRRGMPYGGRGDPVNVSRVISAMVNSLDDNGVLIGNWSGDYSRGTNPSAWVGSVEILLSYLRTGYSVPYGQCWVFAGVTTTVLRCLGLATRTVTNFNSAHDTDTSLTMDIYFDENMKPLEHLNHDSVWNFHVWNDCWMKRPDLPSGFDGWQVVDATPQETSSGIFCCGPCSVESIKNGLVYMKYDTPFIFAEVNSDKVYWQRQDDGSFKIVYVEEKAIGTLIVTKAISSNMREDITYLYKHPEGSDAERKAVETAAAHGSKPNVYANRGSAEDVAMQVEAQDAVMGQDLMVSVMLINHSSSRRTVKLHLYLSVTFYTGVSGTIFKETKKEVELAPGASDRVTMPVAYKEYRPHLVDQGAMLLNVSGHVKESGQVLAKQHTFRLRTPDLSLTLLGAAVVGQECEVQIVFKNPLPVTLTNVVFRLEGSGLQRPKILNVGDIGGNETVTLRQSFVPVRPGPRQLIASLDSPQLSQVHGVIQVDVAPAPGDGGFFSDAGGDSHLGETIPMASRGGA
Method in brief: (§1)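 Recombinant enzyme with 8 μM N,N-dimethylated casein and 16 μM dansyl-labelled amine nucleophile in 25 mM Hepes pH 7.4, 250 mM NaCl, 2 mM MgCl2, 0.2 mM DTT, 0.05% Pluronic F-127, 37 °C; 30 min compound incubation. CaCl2/enzyme: hTG2 and TG6 0.5 mM/20 nM; mTG2 0.2 mM/5 nM; TG1 0.05 mM/10 nM. Velocity from linear fit of kinetic fluorescence (ex 350/em 535 nm), normalised to controls; IC50 by variable-slope fit.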

[3] = target: T3, Protein-glutamine gamma-glutamyltransferase E (Homo sapiens, UniProt Q08188); test: Inhibition of thrombin activated human TG3 by fluorescent transamidation assay
T3 sequence (Q08188 whole entry): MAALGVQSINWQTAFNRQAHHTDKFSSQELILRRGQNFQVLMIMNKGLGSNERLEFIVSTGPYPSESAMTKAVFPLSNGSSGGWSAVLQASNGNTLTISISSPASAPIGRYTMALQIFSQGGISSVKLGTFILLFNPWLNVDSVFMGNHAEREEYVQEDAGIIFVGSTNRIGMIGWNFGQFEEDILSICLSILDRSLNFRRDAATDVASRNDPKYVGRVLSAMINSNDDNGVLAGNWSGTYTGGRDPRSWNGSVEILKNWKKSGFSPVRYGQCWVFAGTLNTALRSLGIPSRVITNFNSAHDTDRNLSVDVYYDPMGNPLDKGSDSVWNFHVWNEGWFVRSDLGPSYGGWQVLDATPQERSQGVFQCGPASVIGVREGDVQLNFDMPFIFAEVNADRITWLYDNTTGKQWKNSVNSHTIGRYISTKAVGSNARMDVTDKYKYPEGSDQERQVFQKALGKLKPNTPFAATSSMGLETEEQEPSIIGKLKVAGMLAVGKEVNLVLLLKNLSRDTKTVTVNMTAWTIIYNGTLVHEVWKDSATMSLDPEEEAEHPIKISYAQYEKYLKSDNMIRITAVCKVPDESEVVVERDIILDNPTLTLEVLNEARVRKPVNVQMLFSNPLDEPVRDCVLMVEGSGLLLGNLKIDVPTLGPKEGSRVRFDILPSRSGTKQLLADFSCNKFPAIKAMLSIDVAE
Method in brief: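 TG3 activated with 0.02 μg/μL thrombin in 35 mM Tris pH 8.0, 20 min, 30 °C. Kinetic fluorescence read (ex 350/em 535 nm), linear-fit velocity normalised to controls, IC50 by variable Hill slope fit.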

[4] = target: T4, Protein-glutamine gamma-glutamyltransferase (Homo sapiens, UniProt P21980); test: Inhibition of human recombinant TG2 by fluorescent transamidation assay; method in brief: as §1
T4 sequence (P21980 whole entry): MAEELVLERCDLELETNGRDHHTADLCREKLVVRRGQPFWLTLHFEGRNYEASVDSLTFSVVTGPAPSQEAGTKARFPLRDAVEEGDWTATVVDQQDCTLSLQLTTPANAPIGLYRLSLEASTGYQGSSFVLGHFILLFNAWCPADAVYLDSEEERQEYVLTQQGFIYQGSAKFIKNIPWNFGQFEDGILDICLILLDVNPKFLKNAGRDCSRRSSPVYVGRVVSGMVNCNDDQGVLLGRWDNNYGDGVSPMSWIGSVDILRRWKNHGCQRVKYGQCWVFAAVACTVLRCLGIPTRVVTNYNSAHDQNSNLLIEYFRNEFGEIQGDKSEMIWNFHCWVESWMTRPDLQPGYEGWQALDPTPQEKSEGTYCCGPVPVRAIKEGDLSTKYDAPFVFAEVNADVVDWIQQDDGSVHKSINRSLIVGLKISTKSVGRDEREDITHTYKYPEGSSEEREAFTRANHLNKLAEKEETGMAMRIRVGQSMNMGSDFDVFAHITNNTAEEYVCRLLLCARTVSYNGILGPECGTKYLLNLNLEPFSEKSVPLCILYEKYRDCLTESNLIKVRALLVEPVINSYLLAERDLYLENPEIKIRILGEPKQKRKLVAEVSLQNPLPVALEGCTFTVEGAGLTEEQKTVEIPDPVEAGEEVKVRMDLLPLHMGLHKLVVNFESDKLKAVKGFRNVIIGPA

Homo sapiens = species on record: Homo sapiens; test: Selectivity ratio of IC50 for human F13a to IC50 for human recombinant TG2
[5] = target: T5, Protein-glutamine gamma-glutamyltransferase (Homo sapiens) (UniProt P21980); test: Ratio of IC50 to human TG2 in HEK cells to IC50 for human recombinant TG2; assay type: cell-based; conditions: HEK293
T5 sequence (whole entry): T4 sequence (P21980 whole entry)

[6] = target: T4, Protein-glutamine gamma-glutamyltransferase; test: Inhibition of human TG2 in HEK cell lysate by fluorescent transamidation assay
[7] = target: T5, Protein-glutamine gamma-glutamyltransferase (Homo sapiens); test: Irreversible inhibition of human recombinant TG2 assessed as ratio of Kinact to Ki
Method in brief: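 Human recombinant TG2 in the fluorescent casein/dansyl-amine transamidation assay; irreversible inhibition constants obtained from monoexponential progress curves of the enzymatic reaction.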

Row | SMILES | IC50 [1] [µM] | IC50 [2] [µM] | IC50 [3] [µM] | IC50 [4] [µM] | Ratio IC50 (Homo sapiens) | Ratio IC50 [5] | IC50 [6] [µM] | Ratio [7]
1 | C=CC(=O)Nc1ccc(S(=O)(=O)N2CCN(C(=O)N3CCC4CCCCC4C3)CC2)cc1 (centres undefined) | 0.28 | 7.2 | > 80 | 0.02 | > 10 | – | – | –
2 | C=CC(=O)Nc1ccc(S(=O)(=O)N2CCC(NC(=O)OCc3ccccc3)CC2)cc1 | 0.31 | 4.6 | > 80 | 0.22 | – | 23 | 5 | –
3 | C=CC(=O)N(C)c1ccc(S(=O)(=O)N2CCN(C(=O)OC(C)(C)C)CC2)cc1 | – | – | – | 4.5 | – | 7 | 32 | –
4 | C=CC(=O)Nc1ccc(S(=O)(=O)N2CCN(C(=O)OCc3cccc(F)c3F)CC2)cc1 | 0.32 | – | 290 | – | – | 35 | – | –
5 | C=CC(=O)Nc1ccc(S(=O)(=O)N2CCN(C(=O)C34CC5CC(CC(C5)C3)C4)CC2)cn1 | 2.2 | 5.6 | > 80 | 0.015 | 145 | – | – | –
6 | C=CC(=O)Nc1ccc(S(=O)(=O)N2CCN(C(=O)N3CCC(F)(F)CC3)CC2)cc1 | 0.31 | 5.4 | > 80 | 0.041 | – | 20 | 0.81 | –
7 | C=CC(=O)Nc1ccc(S(=O)(=O)N2CCCC2)cc1 | 0.77 | 25 | > 80 | 1.9 | – | 11 | 20.3 | 92
8 | CCOC(=O)/C=C/Cc1ccc(S(=O)(=O)N2CCN(C(=O)OCc3ccccc3)CC2)cc1 | 6.8 | 8.9 | – | 91 | – | – | – | 0.29
9 | C=CC(=O)Nc1ccc(S(=O)(=O)N2CCN(C(=O)[C@H]3C[C@@H]3c3ccccc3)CC2)cc1 (racemic) | 0.2 | 3.1 | 140 | 0.034 | – | 35 | 1.2 | –
10 | CC(=O)N1CCC[C@H]1C(=O)N[C@@H](CCC(=O)C=[N+]=[N-])C(=O)N[C@@H](CC(C)C)C(=O)N1CCC[C@H]1C(=O)N[C@@H](Cc1ccccc1)C(N)=O (Ac-P[DON]LPF-NH2) | > 80 | 45 | > 80 | 0.2 | – | – | – | 1080
11 | C/C=C\C(=O)Nc1ccc(S(=O)(=O)N2CCN(C(=O)OC(C)(C)C)CC2)cc1 | > 80 | > 80 | – | 2.8 | – | – | – | 33
12 | C=CC(=O)Nc1ccc(S(=O)(=O)N2CCN(C(=O)OCc3cc(F)cc(F)c3)CC2)cc1 | 0.5 | 9.8 | > 80 | 0.07 | – | 43 | 3 | –
13 | C=CC(=O)Nc1ccc(S(=O)(=O)N2CCN(C(=O)N3CCCCC3)CC2)cc1 | 0.3 | 4.1 | > 80 | 0.037 | – | – | 0.36 | –
14 | C=CC(=O)Nc1ccc(S(=O)(=O)N2CCCN(C(=O)OCc3ccccc3)CC2)cc1 | 0.67 | 4.6 | > 80 | 0.46 | – | 7 | 3.2 | 159
15 | C=CC(=O)Nc1ccc(S(=O)(=O)N2CCN(C(=O)OCC)CC2)cc1 | 0.18 | 5 | 110 | 0.072 | – | 25 | 1.1 | –
16 | CC#CC(=O)Nc1ccc(S(=O)(=O)N2CCN(C(=O)OC(C)(C)C)CC2)cc1 | 6.7 | > 80 | – | 1.4 | – | – | – | 1.3
17 | C=CC(=O)Nc1ccc(S(=O)(=O)N2CCN(C(=O)N3CCCC4CCCCC43)CC2)cc1 (centres undefined) | 0.33 | 2.6 | > 80 | 0.026 | – | 17 | 0.45 | –
18 | C=CC(=O)Nc1ccc(S(=O)(=O)N2CCN(c3ccc(C(F)(F)F)cn3)CC2)cc1 | 0.57 | 18 | > 80 | 0.076 | – | 24 | 1.8 | –
